TAAR1 agonist = human TAAR1 agonism; Q96RJ0; CHO RD-HGA16 TAAR1, Fluo-8 calcium fluorescence; vehicle wells 0%, saturating PEA agonist 100%; activation, % at 3 µM; hit rate 0.99% among 360,000; AID 624467;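 active = activation above the mean activation of all test compounds in the run plus 3 SD, cut at about 38% in these data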
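System: CHO-derived RD-HGA16 cells with stable Gα16 and human TAAR1 / Times: 17-24 h plating, Fluo-8 75 min 37 °C, 30 min RT / Technique: calcium-sensitive Fluo-8 signal, excitation 470-495, emission 515-575 nm / Measure: % activation relative to PEA EC100 response / Benchmarks: DMSO and PEA EC100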
M4 PAM = positive allosteric modulators of human muscarinic M4 receptor. P08173. CHO-K1 hM4/Gqi5, Fluo-8 calcium fluorescence, ACh EC20; 0% = ACh EC20, 100% = maximal ACh. activation, % at 3 µM. hit rate 0.4% among 360,000;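 active = activation above its plate's cutoff, the mean activation of sample wells plus 3 SD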
Target sequence (P08173 whole entry, looked up): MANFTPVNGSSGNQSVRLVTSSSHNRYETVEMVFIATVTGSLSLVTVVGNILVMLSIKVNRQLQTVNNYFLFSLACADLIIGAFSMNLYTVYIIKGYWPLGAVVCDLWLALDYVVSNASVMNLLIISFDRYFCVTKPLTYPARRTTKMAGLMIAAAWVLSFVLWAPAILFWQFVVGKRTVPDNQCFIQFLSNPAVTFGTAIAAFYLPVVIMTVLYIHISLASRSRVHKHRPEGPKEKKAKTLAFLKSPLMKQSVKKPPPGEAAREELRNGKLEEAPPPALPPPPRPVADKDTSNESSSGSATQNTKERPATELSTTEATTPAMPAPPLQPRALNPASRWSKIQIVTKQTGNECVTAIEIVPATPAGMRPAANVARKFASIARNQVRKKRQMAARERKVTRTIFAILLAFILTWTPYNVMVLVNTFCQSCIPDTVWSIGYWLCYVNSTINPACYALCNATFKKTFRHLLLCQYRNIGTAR
TAAR1 antag = antagonists of human TAAR1; Q96RJ0; CHO RD-HGA16 TAAR1, Fluo-8 calcium fluorescence, antagonist; inhibition, % at 3 µM; hit rate 1.5% among 360,000;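 active = inhibition above a per-plate cutoff, the mean inhibition of test compounds on that plate plus 3 SD, cut at about 49% in these data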
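System: RD-HGA16 CHO cells with stable hTAAR1 and Gα16 | Probe or stimulus: EC80 β-phenethylamine stimulus | Dosing: 3 µM, single point | Times: Dye loading 75 min at 37 °C, then 30 min room temperature | Measured by: Fluo-8 calcium-sensitive fluorescence | Read-out basis: % inhibition of agonist calcium response | Replicates: n of 1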
M4 antag = antagonists of human muscarinic M4 receptor (CHRM4). CHO-hM4 cells, ACh EC80, Fluo-8 calcium fluorescence. AID 624125. inhibition, % at 3 µM. P08173. hit rate 0.73% among 360,000;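 active = inhibition above its plate's cutoff, the mean inhibition of sample wells plus 3 SD, cut at about 27% in these data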
CHRM4 agonist = agonists of human muscarinic M4 receptor (CHRM4); CHO-K1 hM4/Gqi5, Fluo-8 calcium fluorescence; vehicle 0%, full acetylcholine response 100%; P08173; hit rate 0.14% among 360,000; activation, % at 3 µM;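 active = activation above the run mean over all test wells plus 3 SD, cut at about 32% in these data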;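 note: peak over basal fluorescence ratio per well then scaled between controls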
TAAR1 ag conf = human TAAR1 agonism, confirmed; shares compounds with TAAR1 agonist; CHO RD-HGA16 TAAR1, Fluo-8 calcium fluorescence; scaled: DMSO 0%, maximal phenethylamine 100%; activation, % at 3 µM; hit rate 82% among 2,400; AID 651783;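 active = activation above a cutoff set at the run's mean compound activation plus 3 SD, cut at about 39% in these data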
Ga16 ag counter = nonselective agonist in parental cells, TAAR1 agonist counter-screen. hit rate 50% among 2,400. activation, % at 3 µM. shares compounds with TAAR1 agonist. CHO-Ga16 parental, Fluo-8 calcium fluorescence; normalized to maximal ATP response, DMSO zero;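 active = activation above the run cutoff, the mean activation over all tested wells plus 3 SD, cut at about 12% in these data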
TAAR1 desensitize = human TAAR1 agonist that also desensitizes the receptor | CHO RD-HGA16 hTAAR1, Fluo-8 calcium, beta-PEA response inhibition | shares compounds with TAAR1 agonist | hit rate 46% among 2,400 | inhibition, % at 3 µM | AID 651951;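 active = inhibition above the run cutoff, the mean inhibition of all test compounds plus 3 SD, cut at about 49% in these data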;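 note: beta-PEA stimulus applied at its EC80; loss of beta-PEA calcium signal after compound pretreatment read as receptor desensitization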
Ga16 antag count = nonselective Ga16 antagonist in TAAR1 agonist counter-screen. shares compounds with TAAR1 agonist. CHO-Ga16 ATP-induced calcium, Fluo-8 fluorescence. inhibition, % at 3 µM. hit rate 39% among 2,400. AID 651952;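 active = inhibition above the plate's mean compound inhibition plus 3 SD, computed per plate, cut at about 22% in these data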
Of the large screens only hits and unclear results are named; the others gave an inactive call (follow-up assays come after a bar, where shown). This is a sample that favours compounds with a hit; in the whole collection about 3% have one here.

CC(=O)Oc1ccc(C(=O)c2ccccc2)c(OC(C)=O)c1	none
O=C(NCc1cccc(Cl)c1)c1cccc(S(=O)(=O)N2CCCC2)c1	none
Cc1c(CNCCc2ccc(Cl)cc2)c(C(=O)O)c(C)n1Cc1ccccc1	none
N/C(Cc1cccc2ccccc12)=N\OC(=O)c1ccc2c(c1)OCO2	TAAR1 agonist 74, TAAR1 antag 49 | TAAR1 ag conf inactive | Ga16 ag counter inactive | TAAR1 desensitize inactive | Ga16 antag count inactive
O=C(CCCc1ccccc1)NCCc1ccccc1	none
Cc1cc(C)cc(-n2c(C)cc(/C=N/NC(=O)CSc3ncccn3)c2C)c1	TAAR1 agonist 45.0 | TAAR1 ag conf 49.6 | Ga16 ag counter 32.5 | TAAR1 desensitize 55.3 | Ga16 antag count 32.6
CCN(CC(=O)Nc1ccc(C#N)cc1)CC(=O)Nc1ccc2c(c1)OCCO2	none
COc1ccc(CCNC(=O)/C=C/C(=O)O)cc1	TAAR1 agonist 62.3 | TAAR1 ag conf 81.3 | Ga16 ag counter inactive | TAAR1 desensitize 50.4 | Ga16 antag count inactive
CC(C)C[C@H]1COc2ccc(Cl)cc2S(=O)(=O)N1	none (no result: M4 PAM, M4 antag, CHRM4 agonist)
C=CCN1C(=O)c2n[nH]c(COC)c2C1c1ccc(Br)cc1 (stereo unspecified)	none (no result: M4 PAM, M4 antag, CHRM4 agonist)
NC(Cc1ccc(Cl)cc1)c1csc(Nc2ccc(-c3ccccc3)nn2)n1 (stereo unspecified)	TAAR1 agonist 63, TAAR1 antag 49, CHRM4 agonist 38 | TAAR1 ag conf inactive | Ga16 ag counter 25 | TAAR1 desensitize inactive | Ga16 antag count 40
CN(C)S(=O)(=O)c1cccc(-n2sc3ccccc3c2=O)c1	TAAR1 agonist 64.0 | TAAR1 ag conf 49.7 | Ga16 ag counter 34.1 | TAAR1 desensitize inactive | Ga16 antag count 22.1
Cn1nc(C(C)(C)C)cc1C(=O)NCC1CCN(C(=O)C(=O)c2cc3ccccc3o2)CC1	none (no result: M4 PAM, M4 antag, CHRM4 agonist)
CC1CCN(C(C)C(=O)Nc2cc(S(=O)(=O)N3CCCCC3)ccc2Cl)CC1 (stereo unspecified)	none
O=C(NCc1ccccn1)[C@@H]1CCCN1C(=O)[C@@H]1CCCN1C(=O)c1cccc2ccccc12	none
O=C(O)C1C2C=CC(C2)C1C(=O)NCCc1ccncc1 (stereo unspecified)	none
CCC(C)(C)n1nnnc1C(c1ccc(O)cc1)N1CCc2ccccc2C1 (stereo unspecified)	TAAR1 agonist 98, TAAR1 antag 84 | TAAR1 ag conf 93 | Ga16 ag counter inactive | TAAR1 desensitize 86 | Ga16 antag count inactive
COc1cc(-c2noc(C)c2-c2ccc(N(C)C)nc2)cc(OC)c1OC	TAAR1 agonist 96, TAAR1 antag 54, CHRM4 agonist 36 | TAAR1 ag conf 84 | Ga16 ag counter 48 | TAAR1 desensitize 54 | Ga16 antag count 31
COc1ccc(-c2oc3c(c2C#CC2(O)CCCCC2)C(OC)CCC3)cc1 (stereo unspecified)	none
COc1cccc(C(c2sc3nc(C)nn3c2O)N2CCc3ccccc3C2)c1 (stereo unspecified)	TAAR1 agonist 54.3 | TAAR1 ag conf 56.3 | Ga16 ag counter inactive | TAAR1 desensitize inactive | Ga16 antag count inactive
COc1ccc(NC(=O)CSc2nnc(-c3ccccn3)n2N)cc1Cl	TAAR1 agonist 44 | TAAR1 ag conf 61 | Ga16 ag counter inactive | TAAR1 desensitize inactive | Ga16 antag count inactive
O=C(NCc1cccs1)c1cc(-c2ccccc2)on1	TAAR1 agonist 57.1 | TAAR1 ag conf inactive | Ga16 ag counter 19.4 | TAAR1 desensitize inactive | Ga16 antag count 22.6
CCc1ncc(CN2CCC(C(=O)Nc3ccc(-n4nc(C)cc4C)cc3)CC2)cn1	none
Cc1ccccc1C(=O)N1CCN(C(=O)C(=O)c2cccc(C(F)(F)F)c2)CC1	none (no result: M4 PAM, M4 antag, CHRM4 agonist)
CCOC(=O)N1CCN(C(=O)C[C@@H]2C[C@@]3(C(=O)OC)CC(C)(C)CC=C3N(Cc3ccc4c(c3)OCO4)C2=O)CC1	none
O=C(O)C1C2C=CC(C2)C1C(=O)NCCc1ccccc1 (stereo unspecified)	TAAR1 agonist 84, TAAR1 antag 92 | TAAR1 ag conf 96 | Ga16 ag counter inactive | TAAR1 desensitize 94 | Ga16 antag count inactive
C[C@]12CC[C@H]3[C@@H](CCC4=CC(=O)CC[C@@]43C)[C@@H]1CC[C@@H]2C(=O)CO	none
O=C1Nc2cccc3c2N(CCC3)C2=C1CCC2	none
Cc1ccccc1OCc1n(CC(=O)OC2CC(C)CCC2C(C)C)c2ccccc2[n+]1C (stereo unspecified)	TAAR1 agonist 46.6, M4 antag 34.9 | TAAR1 ag conf 86.5 | Ga16 ag counter 23.5 | TAAR1 desensitize 86.6 | Ga16 antag count 47.7
O=C(CSc1nc2ccccc2c(=O)n1Cc1ccccc1)NCc1ccco1	TAAR1 agonist 75, TAAR1 antag 79 | TAAR1 ag conf 78 | Ga16 ag counter 47 | TAAR1 desensitize 65 | Ga16 antag count 38
CC(C)C[C@H]1CN=C(Nc2ccccc2)N1CCc1ccc(F)cc1	TAAR1 agonist 119.2, TAAR1 antag 104.4, M4 antag 46.5, CHRM4 agonist 114.7 | TAAR1 ag conf 127.2 | Ga16 ag counter 80.4 | TAAR1 desensitize 102.4 | Ga16 antag count 71.7
Nc1[nH]c(C(=O)c2ccc(Br)cc2)c(-c2ccc(Cl)cc2[N+](=O)[O-])c1C(=O)NCCc1c[nH]c2ccccc12	none (no result: M4 PAM, M4 antag, CHRM4 agonist)
Clc1cccc(Cl)c1Cn1cnc2c(N3CCCCCC3)ncnc21	none
CCCCCCCCN1C(=O)[C@@H](CC(=O)NCCc2ccccc2OC)C[C@@]2(C(=O)OC)C1=C[C@H](C(C)(C)C)O[C@@H]2C	TAAR1 agonist 75 (no result: M4 PAM, M4 antag, CHRM4 agonist) | TAAR1 ag conf 85 | Ga16 ag counter inactive | TAAR1 desensitize 52 | Ga16 antag count inactive
CCCCCCCCN1C(=O)[C@@H](CC(=O)N2CCSCC2)C[C@@]2(C(=O)OC)C1=C[C@H](C(C)(C)C)O[C@@H]2C	none (no result: M4 PAM, M4 antag, CHRM4 agonist)
N#CC1(Nc2cccc(Br)c2)C(=O)Nc2ccccc21 (stereo unspecified)	TAAR1 agonist 83 | TAAR1 ag conf 54 | Ga16 ag counter 32 | TAAR1 desensitize 52 | Ga16 antag count 42
